Test results: ChEMBL document CHEMBL1126279, “Antiallergic and cytoprotective activity of new N-phenylbenzamido acid derivatives” (1992)
Calls of active or inactive are those of the source. No cut-off for these calls is given here.

What was measured:
Rattus norvegicus [1] = experiment: Cytoprotective activity against ethanol-induced gastric lesions in male conscious rats; assay type: functional; conditions: Stomach, read-out: ID50 (the source's name)
Method in brief: (§1)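 Male rats (140–160 g) were fasted 24 h with water allowed. Lesions were induced by 1.5 mL oral absolute ethanol. Drugs were given iv (5 mL/kg) as sodium salt in saline, 15 min before. Stomachs were scored blind at 1 h for necrotic lesion length categories and counts (lesion index). Each agent was given at ≥3 doses, groups of five. % effect vs control was computed, and ID50 came from log-dose regression.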

Rattus norvegicus [2] = experiment: Antiallergic activity against rat passive cutaneous anaphylaxis (PCA) reaction induced by 25 mg/kg of ovalbumin given iv(bolus); assay type: functional; conditions: read-out: ID50 (the source's name)
Rattus norvegicus [3] = experiment: Antiallergic activity against rat passive cutaneous anaphylaxis (PCA) reaction induced by 25 mg/kg of ovalbumin given iv (bolus).; assay type: functional; conditions: read-out: ID50 (the source's name)
Rattus norvegicus [4] = species: Rattus norvegicus; experiment: Inhibition of rat passive cutaneous anaphylaxis reaction; Inactive.; assay type: functional, organism-based
Method in brief: (§2)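 IgE antiserum was raised in male Sprague-Dawley rats by im ovalbumin (25 mg) in Bordetella pertussis suspension, and sera were pooled 14 days later. Naive young rats received 0.05 mL antiserum intradermally at two back sites. After 24 h they were challenged iv with saline containing egg albumin plus Evans blue and killed 30 min later to measure wheal axes. Compounds were given as sodium salt in saline, im, 15 min pre-challenge, at ≥3 doses (n ≥ 15). ID50 was derived by log-dose regression with p = 0.05 fiducial limits.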

Rattus norvegicus [5] = experiment: Cytoprotective activity against ethanol-induced gastric lesions in male conscious rats; Inactive.; assay type: functional, organism-based; conditions: Stomach; method in brief: as §1
Rattus norvegicus [6] = species: Rattus norvegicus; experiment: Compound was evaluated for antiallergic activity against rat passive cutaneous anaphylaxis (PCA); assay type: functional; conditions: read-out: ID50 (the source's name); method in brief: as §2
Rattus norvegicus [7] = experiment: Compound was evaluated for cytoprotective activity against sodium chloride-induced gastric lesions in male conscious rats; assay type: functional; conditions: Stomach, read-out: ID50 (the source's name)
Method in brief: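 Male rats (140–160 g) were fasted 24 h. Lesions were induced by oral 1.5 mL/animal 25% (w/v) NaCl. Drugs were given iv (5 mL/kg) 15 min before. Stomachs were scored blind at 1 h by lesion index, and % effect vs control was calculated. Some agents were given at five dose levels in groups of five; others in duplicate at 30 and 100 mg/kg. ID50 came from log-dose regression.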

Rattus norvegicus [8] = experiment: Compound was evaluated for cytoprotective activity against acetic acid-induced gastric lesions in male conscious rats; assay type: functional; conditions: Stomach, read-out: ID50 (the source's name)
Method in brief: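 Under ether anesthesia, 50 µL of 30% acetic acid was injected into the gastric submucosa of fasted male rats (140–160 g). Drugs were given im at −0.5, 4 and 21 h. […] Agents were given at five dose levels in groups of five, or in duplicate at 100 mg/kg.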

Rattus norvegicus [9] = experiment: Compound was evaluated for cytoprotective activity against glucose-induced gastric lesions in male conscious rats; assay type: functional; conditions: Stomach, read-out: ID50 (the source's name)
Method in brief: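 Male rats (180–200 g) were fasted 24 h, then fed solely an aqueous glucose liquid meal. Drugs were given sc twice daily for 9 days. Lesions were scored by number of necrotic lesions and extent of impaired rumen area, and % effect vs control was calculated. Agents were given at four dose levels in groups of five in duplicate, or in duplicate at 100 mg/kg.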

Row | Structure (SMILES) | ED50 (Rattus norvegicus [1]) [mg/kg] | ED50 (Rattus norvegicus [3]) [mg/kg] | ID50 (Rattus norvegicus [4]) | ID50 (Rattus norvegicus [5]) | also measured
1 | O=C(Nc1ccccc1-c1nn[nH]n1)c1cccc(-c2nn[nH]n2)c1 | 9.7 |  |  |  | ED50 (Rattus norvegicus [2]): 1.4 mg/kg
2 | CCCCc1ccc(C(=O)Nc2cc(C(=O)O)cc(C(=O)O)c2)cc1 | 91.9 | 12.3 |  |  | 
3 | O=C(O)c1cc(NC(=O)c2cccc(Cl)c2)cc(C(=O)O)c1 |  |  | inactive | inactive | 
4 | O=C(O)c1ccc(NC(=O)c2ccc(C(=O)O)cc2)cc1 | 54.3 | 25.4 |  |  | 
5 | COc1cc(OC)cc(C(=O)Nc2cc(C(=O)O)cc(C(=O)O)c2)c1 | 108 |  | inactive |  | 
6 | O=C(O)c1ccc(C(=O)O)c(NC(=O)c2ccc(-c3nn[nH]n3)cc2)c1 | 31.1 | 1.2 |  |  | 
7 | N#Cc1ccc(C(=O)Nc2ccc(C(=O)O)cc2)cc1 |  |  | inactive | inactive | 
8 | O=C(O)c1cc(NC(=O)c2ccc(Cl)cc2Cl)cc(C(=O)O)c1 | 103 |  | inactive |  | 
9 | N#Cc1ccc(C(=O)Nc2cc(C(=O)O)ccc2C(=O)O)cc1 | 26.8 | 1.5 |  |  | 
10 | N#Cc1ccc(C(=O)Nc2cccc(-c3nn[nH]n3)c2)cc1 | 21.4 |  | inactive |  | 
11 | O=C(Nc1ccccc1-c1nn[nH]n1)c1ccc(-c2nn[nH]n2)cc1 | 6.1 | 1.5 |  |  | 
12 | N#Cc1ccc(C(=O)Nc2cc(C(=O)O)cc(C(=O)O)c2)cc1 | 32.1 | 1.7 |  |  | 
13 | N#Cc1ccc(C(=O)Nc2cccc(C(=O)O)c2)cc1 |  |  | inactive | inactive | 
14 | N#Cc1ccc(C(=O)Nc2ccc(-c3nn[nH]n3)cc2)cc1 | 54.4 | 2.4 |  |  | 
15 | O=C(O)c1cc(NC(=O)c2ccc(O)cc2)cc(C(=O)O)c1 |  |  | inactive | inactive | 
16 | N#Cc1ccc(NC(=O)c2ccc(C(=O)O)cc2)cc1 |  |  | inactive | inactive | 
17 | O=C(Nc1ccc(C(=O)O)c(C(=O)O)c1)c1ccc([N+](=O)[O-])cc1 |  | 13.2 |  | inactive | 
18 | COc1ccc(/C=C/C(=O)Nc2ccccc2C(=O)O)cc1OC [TRANILAST] |  | 3.6 |  | inactive | 
19 | N#Cc1ccc(C(=O)Nc2cc(C(N)=O)cc(C(=O)O)c2)cc1 | 87.2 | 5.7 |  |  | 
20 | CCCc1ccc(C(=O)Nc2cc(C(=O)O)cc(C(=O)O)c2)cc1 | 94.2 |  |  |  | ED50 (Rattus norvegicus [6]): 6.7 mg/kg
21 | N#Cc1ccc(C(=O)Nc2cccc(C(=O)O)c2C(=O)O)cc1 | 135 | 15.8 |  |  | 
22 | CN(C(=O)c1ccc(-c2nn[nH]n2)cc1)c1ccc(-c2nn[nH]n2)cc1 | 60 | 3.8 |  |  | 
23 | COc1cc(C(=O)Nc2cc(C(=O)O)cc(C(=O)O)c2)cc(OC)c1OC |  |  | inactive | inactive | 
24 | O=C(Nc1cccc(-c2nn[nH]n2)c1)c1cccc(-c2nn[nH]n2)c1 | 15.8 | 1.6 |  |  | 
25 | O=C(O)c1cc(NC(=O)c2cc(O)cc(O)c2)cc(C(=O)O)c1 | 90.2 |  | inactive |  | 
26 | O=C([O-])c1cc(=O)c2c(OCC(O)COc3cccc4oc(C(=O)[O-])cc(=O)c34)cccc2o1.[Na+].[Na+] [CROMOLYN SODIUM] | 50.8 | 1.5 |  |  | 

Row | Structure (SMILES) | ED50 (Rattus norvegicus [1]) [mg/kg] | ED50 (Rattus norvegicus [3]) [mg/kg] | ID50 (Rattus norvegicus [4]) | ID50 (Rattus norvegicus [5]) | also measured
27 | O=C(O)c1cc(NC(=O)c2ccc(Cl)cc2)cc(C(=O)O)c1 | 97.3 |  | inactive |  | 
28 | N#Cc1ccc(C(=O)Nc2ccc(C(=O)O)cc2C(=O)O)cc1 | 66.3 | 19.5 |  |  | 
29 | O=C(O)c1cc(NC(=O)c2ccc([N+](=O)[O-])cc2)cc(C(=O)O)c1 | 61.1 | 9.8 |  |  | 
30 | O=C(Nc1ccc(-c2nnn[nH]2)cc1)c1ccc(-c2nnn[nH]2)cc1 [ANDOLAST] | 2.5 |  |  |  | ED50 (Rattus norvegicus [7]): 18.2 mg/kg; ED50 (Rattus norvegicus [8]): 9.4 mg/kg; ED50 (Rattus norvegicus [9]): 23.9 mg/kg; ED50 (Rattus norvegicus [2]): 0.09 mg/kg
31 | O=C(O)c1ccc(C(=O)Nc2cc(C(=O)O)cc(C(=O)O)c2)cc1 | 32.2 | 2.1 |  |  | 
32 | O=C(O)c1cc(NC(=O)c2ccccc2)cc(C(=O)O)c1 |  |  | inactive | inactive | 
33 | O=C(Nc1ccccc1)c1ccc(-c2nn[nH]n2)cc1 | 40 | 8.4 |  |  | 
34 | O=C(Nc1ccc(-c2nn[nH]n2)cc1)c1cccc(-c2nn[nH]n2)c1 | 0.6 | 0.05 |  |  | 
35 | O=C(Nc1cccc(-c2nn[nH]n2)c1)c1ccc(-c2nn[nH]n2)cc1 | 1.1 | 0.03 |  |  | 
36 | COc1ccc(C(=O)Nc2cc(C(=O)O)cc(C(=O)O)c2)cc1 |  |  | inactive | inactive | 
37 | N#Cc1ccc(C(=O)Nc2ccc(C(=O)O)c(C(=O)O)c2)cc1 |  | 10.1 |  | inactive | 
38 | CCCOc1ccc(C(=O)Nc2cc(C(=O)O)cc(C(=O)O)c2)cc1 | 78 |  | inactive |  | 
39 | O=C(O)c1cc(NC(=O)c2ccc(-c3nn[nH]n3)cc2)cc(C(=O)O)c1 | 8.2 | 1.2 |  |  | 
40 | N#Cc1ccc(C(=O)Nc2cc(CO)cc(C(=O)O)c2)cc1 |  |  | inactive | inactive | 
41 | COc1ccc(C(=O)Nc2cc(C(=O)O)cc(C(=O)O)c2)cc1OC | 116 |  | inactive |  | 
42 | Cc1ccc(C(=O)Nc2cc(C(=O)O)cc(C(=O)O)c2)cc1 |  |  | inactive | inactive | 
43 | O=C(O)c1ccc(NC(=O)c2ccc([N+](=O)[O-])cc2)cc1 |  |  | inactive | inactive | 
44 | N#Cc1ccc(NC(=O)c2ccc(-c3nn[nH]n3)cc2)cc1 | 19.7 | 1.2 |  |  | 
45 | O=C(O)c1cc(NC(=O)c2ccc(C(F)(F)F)cc2)cc(C(=O)O)c1 |  |  | inactive | inactive | 
46 | NC(=O)c1ccc(NC(=O)c2ccc(-c3nn[nH]n3)cc2)cc1 | 33 | 2 |  |  | 
47 | N#Cc1cccc(C(=O)Nc2cc(C(=O)O)cc(C(=O)O)c2)c1 | 140 | 5 |  |  | 
48 | O=C(O)c1ccc(NC(=O)c2ccc(-c3nn[nH]n3)cc2)cc1 | 3.5 | 2.3 |  |  | 
49 | O=C(O)c1cc(NC(=O)c2ccc(O)c(O)c2)cc(C(=O)O)c1 |  |  | inactive | inactive | 
50 | O=C(Nc1ccccc1)c1cccc(-c2nn[nH]n2)c1 | 38.1 | 4.5 |  |  | 
51 | CCCc1c2oc(C(=O)O)cc(=O)c2cc2c(=O)cc(C(=O)O)n(CC)c12 [NEDOCROMIL] |  | 1.3 |  | inactive | 
